# Shown are actives, neighbours in structure and some others; about 1.5% of the full set was active somewhere.
# NR2E3 ag-1 = NR2E3 agonists in two-hybrid cells, primary screen, cell-based, luminescence, CHO-S, Gal4-NCOR/VP16-NR2E3; Photoreceptor-specific nuclear receptor (Homo sapiens), Q9Y5X4; luciferase; inhibition of corepressor binding, % at 3.98 µM; 0.35% of 360,000 active;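 active = inhibition above the mean of all tested compounds plus 3 SD, cut at about 70% in these data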;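 note: 0% = DMSO with NR2E3 transfected cells and 100% = cells lacking NR2E3 construct; higher means lower luciferase signal from less NR2E3 corepressor binding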
# GalR3 antagonist = GalR3 antagonists in HEK293 cells, primary screen, cell-based, fluorescence readout | Galanin receptor type 3 (Homo sapiens), O60755 | HEK293 GalR3-CNG cAMP membrane potential fluorescence; galR3 body fused to GalR1 C-terminus | inhibition, % at 3 µM | 0.44% of 360,000 active;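 active = inhibition above the screen-wide average plus 3 SD, cut at about 13% in these data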;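 note: forskolin and galanin both at EC90 stimulate the cells; cAMP rise reported by CNG channel membrane potential dye signal; 0% = forskolin plus galanin with DMSO and 100% = forskolin alone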
# Target sequence (O60755 1-299 limits assumed): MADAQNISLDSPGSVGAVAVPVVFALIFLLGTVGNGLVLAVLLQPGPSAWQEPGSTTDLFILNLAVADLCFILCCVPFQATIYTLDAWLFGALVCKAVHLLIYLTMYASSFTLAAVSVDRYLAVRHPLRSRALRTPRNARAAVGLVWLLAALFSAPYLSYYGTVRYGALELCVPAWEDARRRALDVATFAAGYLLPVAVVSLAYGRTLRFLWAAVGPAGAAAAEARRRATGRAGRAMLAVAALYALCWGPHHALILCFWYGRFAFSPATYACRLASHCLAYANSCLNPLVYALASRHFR
# NR2E3 ag-2 = inhibitors of NR2E3-RetCOR corepressor binding, primary screen, NR2E3 agonist project, biochemical, TR-FRET, GST-NR2E3, biotin-RetCOR; 1536-well; AID 2300, 2010; Photoreceptor-specific nuclear receptor (Homo sapiens), Q9Y5X4; 0.12% of 320,000 active; inhibition of corepressor binding, % at 4.78 µM;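 active = percent inhibition above the cutoff of mean plus 3 SD of all tested compounds, set per screening campaign, cut at about 20% in these data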;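 note: 0% = DMSO wells and 100% = biotin wells as full block of FRET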
#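 System: GST-NR2E3 and biotin-RetCOR proteins; probe or stimulus: 7 nM biotin-RetCOR; doses: compound at 4.8 µM, single dose; schedule: Compound–protein incubation for 5 h at 4 °C; detection: time-resolved FRET; read-out: percent inhibition; controls: biotin wells as high control, 0.6% DMSO wells as low control; format: 1536-well plates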
# 697 NFkB inh = inhibitors of PMA/ionomycin-induced NF-kB reporter, 697 cells, primary screen, B-cell NF-kB inhibitor project, cell-based, luminescence, uHTS. 697 B-cell NF-kB luciferase reporter, 16 h. inhibition, % at 4 µM. 0.33% of 330,000 active. AID 435022, 2010; in the data active = inhibition above about 35%
# JMJD2C inh = inhibitors of GASC-1 histone demethylase, primary screen, biochemical, fluorescence, DELFIA europium; AID 2099, 2009; 0.069% of 330,000 active; GST-JMJD2C(1-420) H3K9me3 demethylation; inhibition, % at 2.35 µM;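 active = more than half of a compound's replicate wells show inhibition beyond 50%, single wells judged on their own value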;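 note: signal counts dimethyl H3K9 product captured on neutravidin plate; 0% = median of DMSO wells and 100% = 0.3 times that DMSO median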
# Target sequence (Q9H3R0 1-420 limits assumed): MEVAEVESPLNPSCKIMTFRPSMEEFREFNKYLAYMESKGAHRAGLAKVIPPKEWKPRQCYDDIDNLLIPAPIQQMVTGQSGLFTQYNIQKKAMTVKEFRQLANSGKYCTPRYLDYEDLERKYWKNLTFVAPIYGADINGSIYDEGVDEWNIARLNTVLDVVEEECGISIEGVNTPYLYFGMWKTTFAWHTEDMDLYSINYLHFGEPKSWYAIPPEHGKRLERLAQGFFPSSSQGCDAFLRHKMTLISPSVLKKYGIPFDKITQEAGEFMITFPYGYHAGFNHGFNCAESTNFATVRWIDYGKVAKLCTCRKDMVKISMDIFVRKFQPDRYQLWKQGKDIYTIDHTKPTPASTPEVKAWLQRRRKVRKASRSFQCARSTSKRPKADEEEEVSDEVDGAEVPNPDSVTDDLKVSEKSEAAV
# Jurkat NFkB inh = inhibitors of induced NF-kB luciferase reporter, primary screen, TCR NF-kB activation inhibitor project, cell-based, luminescence, uHTS; 0.53% of 330,000 active; Jurkat, PMA/ionomycin-induced NF-kB luciferase reporter; inhibition, % at 4 µM; in the data active = inhibition above about 50%
# Jurkat NFkB conf = PMA/ionomycin-induced NF-kB reporter inhibitors, Jurkat retest, confirmation, T-cell NF-kB inhibitor project, cell-based, luminescence, single concentration. shares compounds with Jurkat NFkB inh. Jurkat NF-kB luciferase, 16 h. inhibition, % at 4 µM. 27% of 2,700 active;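 active = inhibition reaching about 45% at 4 µM in either replicate, limit read from the data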;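 note: plate controls were PMA/ionomycin stimulated DMSO wells for no effect and unstimulated DMSO wells for full effect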
# 697 NFkB conf = PMA/ionomycin-induced NF-kB reporter inhibitors, 697 retest, confirmation, B-cell NF-kB inhibitor project, cell-based, luminescence, single concentration; 35% of 2,000 active; shares compounds with 697 NFkB inh; 697 B-cell NF-kB luciferase, 16 h; inhibition, % at 4 µM; in the data active = inhibition mostly above about 28%, no sharp cut-off; inactive = mostly below about 22%
# NR2E3 ag confirm = NR2E3 agonist confirmation in cells, cell-based, luminescence, CHO-S two-hybrid | 51% of 2,300 active | inhibition, % at 3.98 µM | AID 624378, 2012 | CHO-S mammalian two-hybrid NR2E3-NCOR, luciferase luminescence | shares compounds with NR2E3 ag-1;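 active = average inhibition above a cutoff equal to the mean inhibition of all tested compounds plus one SD, cut at about 70% in these data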;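 note: 0% = DMSO in NR2E3 cells and 100% = DMSO in cells lacking NR2E3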
# GAL4-VP16 luc = GAL4-VP16 reporter modulators, confirmation, counter-screen for NR2E3 agonist project, cell-based, luminescence, CHO-S, high throughput | shares compounds with NR2E3 ag-1 | CHO-S GAL4-VP16 luciferase reporter | inhibition, % at 3.98 µM | 29% of 2,300 active;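 active = mean inhibition above a cutoff equal to the average over all tested compounds plus one standard deviation, cut at about 70% in these data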;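 note: luciferase from a UAS reporter driven by GAL4-VP16 transactivation; 0% = DMSO with VP16-transfected cells and 100% = DMSO with cells lacking VP16; higher means less reporter light so more repression of VP16 activity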
# GalR3 antag conf = GalR3 antagonist hit confirmation, cell-based, fluorescence, triplicate; AID 652245, 2013; 59% of 1,600 active; HEK293 GalR3 CNG cAMP biosensor, membrane potential fluorescence; galR3 fused to GalR1 carboxy tail; challenged with forskolin and galanin at EC90; inhibition, % at 3 µM; shares compounds with GalR3 antagonist;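 active = inhibition above the primary screen's cutoff, the mean inhibition of all screened compounds plus 3 SD, cut at about 13% in these data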;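 note: 0% = forskolin plus galanin and 100% = forskolin alone with DMSO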
# HEK-CNG parental = nonspecific cAMP agonists in parental HEK-CNG cells, counter-screen for GalR3 antagonist project, cell-based, fluorescence, high throughput; shares compounds with GalR3 antagonist; HEK293-CNG parental cells, cAMP membrane potential fluorescence; normalised: DMSO wells 0%, forskolin wells 100%; activation, % at 3 µM; 10% of 1,600 active; in the data active = activation above about 1.3%
# Active calls of the source: *; i = inactive; / = not tested or not shown.
SMILES,NR2E3 ag-1,GalR3 antagonist,NR2E3 ag-2,697 NFkB inh,JMJD2C inh,Jurkat NFkB inh,Jurkat NFkB conf,GalR3 antag conf,HEK-CNG parental,others
Cc1cc(CSc2ccccc2)ccc1NC(=O)c1ccc(CN2CCOCC2)cc1,9,106*,0,49*,5,70*,73*,122*,-1,697 NFkB conf=47*
CC(C)[C@H](NC(=O)N1CCn2c1nc1ccccc12)C(=O)NC1CCCCC1,-30,-3,5,-15,13,-2,/,/,/,
CCC(C)(C)c1ccc(OCCCC[n+]2cccc(C)c2C)c(C(C)(C)CC)c1,4,15*,-3,34,-1,94*,75*,67*,1.3*,
CCCCCCCCCCn1c2c(c(=N)c3c1CCC3)CCC2,99*,28*,1,0,-1,82*,75*,39*,24*,NR2E3 ag confirm=100*;GAL4-VP16 luc=97*
O=C(CSc1ccc(-c2ccc(F)cc2)nn1)N1CCCc2ccccc21,58,-8,1,-2,5,-3,/,/,/,NR2E3 ag confirm=-7;GAL4-VP16 luc=-26
Cc1ccc(-c2nc3cc(NC(=O)C(C)C)ccc3o2)cc1C,-28,-4,2,i,-1,-251,-43,/,/,697 NFkB conf=i
Brc1ccc(-c2ncc(-c3ccccc3)cn2)cc1,-67,/,1,-289,-6,-150,/,3,0,697 NFkB conf=-210
Cc1ccsc1/C=N/N=C/c1sccc1C,-111,-9,0,-299,-4,-173,-99,/,/,697 NFkB conf=-230
CCN(CC)S(=O)(=O)c1cccc(NC(=O)CNc2cccc(S(=O)(=O)N3CCCC3)c2)c1,85*,104*,0,43*,2,56*,58*,113*,0,697 NFkB conf=67*;NR2E3 ag confirm=80*;GAL4-VP16 luc=61
Cc1c(C)c2cccnc2c2ncccc12,79*,/,0,-65,1,78*,84*,/,/,NR2E3 ag confirm=39;GAL4-VP16 luc=9
CC(Nc1ncnc2sccc12)c1ccccc1 (stereo not drawn),106*,94*,-2,43*,-11,61*,62*,105*,0,697 NFkB conf=60*;NR2E3 ag confirm=97*;GAL4-VP16 luc=86*
O=C(NC1CCN(Cc2ccccc2)CC1)c1ccc(S(=O)(=O)NCc2ccco2)cc1,-7,63*,0,-34,-3,51*,10,52*,0,
CCCCCc1ccc(OCCC[n+]2ccccc2)c(CCCCC)c1,-9,31*,2,60*,-2,63*,55*,36*,1.8*,697 NFkB conf=57*
Cc1cc(Cl)c(S(=O)(=O)N2CCN(c3ccc(F)cc3)CC2)cc1OCC(=O)NC1CCCCC1,3,97*,3,98*,4,65*,75*,110*,-1,697 NFkB conf=92*
C/C(=N\OCc1nc2ccccc2c(=O)n1/N=C/c1cc([N+](=O)[O-])ccc1O)c1ccccc1,-36,6,1,-25,0,-15,/,/,/,
CC1(C)CC2CC(C)(CN2S(=O)(=O)c2ccc(C(=O)Nc3cccc(S(=O)(=O)N4CCOCC4)c3)cc2)C1 (stereo not drawn),3,87*,-1,-16,29,63*,69*,115*,-2,
CC(=O)NC(c1ccc(Cl)cc1)c1ccc2cccnc2c1O (stereo not drawn),-17,-10,/,/,/,/,/,/,/,
CCNC(=O)CSc1nc2cc(S(=O)(=O)Nc3ccc(OC)cc3)ccc2o1,18,0,-1,0,-31,0,/,/,/,
CN(C)CCCNS(=O)(=O)c1ccc(NC2CCCCCC2)c([N+](=O)[O-])c1,49,78*,1,-26,-3,56*,23,100*,1.6*,NR2E3 ag confirm=55;GAL4-VP16 luc=64
O=C(c1ccc(Cl)c(S(=O)(=O)N2CCc3ccccc32)c1)N1CCN(c2ccccc2O)CC1,0,-4,/,8,-6,8,/,/,/,
CCn1c(C)nc2cc(C(=O)NN=Cc3ccc([N+](=O)[O-])cc3)ccc21,-24,-3,/,3,2,-1,/,/,/,
CC(C)CCOc1cccc(OCC(=O)Nc2ccncc2)c1,-7,92*,4,-11,-4,57*,65*,110*,-1,
CCCCCCCCn1c2c(c(=N)c3ccccc31)CCC2,28,44*,/,26,-16,99*,69*,62*,11*,
O=c1c2sc(-c3ccccc3)cc2nc2n1CCCCC2,-139,-4,1,-209,-12,-166,-123,/,/,
CCc1c(C)nc2ncnn2c1NCCc1ccc(OC)cc1,84*,15*,-1,-15,-7,78*,68*,59*,0,NR2E3 ag confirm=89*;GAL4-VP16 luc=66

# Screening results from PubChem.
